Published values collected from several papers.
Each line is one published result; the experiments were not run side by side. In brackets after ≈: the same amount, converted by molar mass.
Organism: Staphylococcus aureus

Structure (SMILES) | assay | test system | setting | endpoint | result
Cc1onc(-c2ccccc2)c1C(=O)N[C@@H]1C(=O)N2[C@@H]1SC(C)(C)[C@@H]2C(=O)O | microbial growth | MRSA | drug-resistant strain | MIC | > 4 µg/mL
CC(=O)NC[C@H]1CN(c2ccc(N3CCOCC3)c(F)c2)C(=O)O1 | microbial growth, broth dilution | MRSA | – | MIC | 1 µg/mL
O=C(O)c1cn(C2CC2)c2cc(N3CCNCC3)c(F)cc2c1=O | microbial growth, well diffusion | ATCC23235 | 100 µg/mL | inhibition zone | 36 mm
O=C(O)c1cn(C2CC2)c2cc(N3CCNCC3)c(F)cc2c1=O | microbial growth, broth dilution | ATCC33591 MRSA | 16 h, drug-resistant strain | MIC | 6.25 µM
CN1C(=S)N(c2ccccc2)C(=O)/C1=C1/C(=O)N(C)c2ccc(Cl)cc21 | microbial growth, broth dilution | ATCC43300 MRSA | – | MIC | 2.4 µg/mL
CN[C@H](CC(C)C)C(=O)N[C@H]1C(=O)N[C@@H](CC(N)=O)C(=O)N[C@H]2C(=O)N[C@H]3C(=O)N[C@H](C(=O)N[C@H](C(=O)O)c4cc(O)cc(O)c4-c4cc3ccc4O)[C@H](O)c3ccc(c(Cl)c3)Oc3cc2cc(c3O[C@@H]2O[C@H](CO)[C@@H](O)[C@H](O)[C@H]2O[C@H]2C[C@](C)(N)[C@H](O)[C@H](C)O2)Oc2ccc(cc2Cl)[C@H]1O | microbial growth, broth dilution | ATCCBAA44 | drug-resistant strain | MIC | 1 µg/mL
CN(C)[C@@H]1C(O)=C(C(N)=O)C(=O)[C@@]2(O)C(O)=C3C(=O)c4c(O)cccc4[C@@](C)(O)[C@H]3C[C@@H]12 | microbial growth, broth dilution | ATCC33591 MRSA | 16 h, drug-resistant strain | MIC | 100 µM
CCc1ccc(N2C(=O)/C(=C3/C(=O)N(C)c4ccc(Cl)cc43)NC2=S)cc1 | microbial growth, broth dilution | ATCC43300 MRSA | – | MIC | 9.2 µg/mL
C[C@@H]1C[C@@H]([C@H](O)CC2CC(=O)NC(=O)C2)C(=O)[C@@H](C)C1 | microbial growth, broth dilution | ATCC6538 | – | MIC | 28 µg/mL
CC(=O)NC[C@H]1CN(c2ccc(N3CCOCC3)c(F)c2)C(=O)O1 | microbial killing | ATCC43300 MRSA | – | MBC | 40.6 µg/mL (≈ 120 µM)
C[C@H]1COc2c(N3CCN(C)CC3)c(F)cc3c(=O)c(C(=O)O)cn1c23 | microbial growth | MRSA | drug-resistant strain | MIC | 0.25 µg/mL
COc1ccc2c(c1OC)CN1CCc3cc4c(cc3C1C2)OCO4 (stereo not shown) | microbial growth | – | 24 h | MIC50 | > 1600 µM
CCOC(=O)/C=C1/SC(N/N=C/c2c(-c3ccc(F)cc3)nc3ncccn23)=NC1=O | microbial growth, well diffusion | ATCC23235 | 100 µg/mL | inhibition zone | 10 mm
COc1cccc(OC)c1C(=O)N[C@@H]1C(=O)N2[C@@H]1SC(C)(C)[C@@H]2C(=O)O | microbial growth, broth dilution | ATCCBAA44 | drug-resistant strain | MIC | > 64 µg/mL
C[C@@H](N)[C@H](O)CCCCCCCC(=O)CCCCCCCCCCCCCC[C@@H](O[C@@H]1O[C@H](CO)[C@H](O)[C@H](O)[C@H]1O)[C@@H](C)N | microbial growth, resazurin | ATCC12600 | 50 µM | inhibition | 99%
O=C/C=C/c1ccccc1 | microbial growth, well diffusion | MTCC96 | 1000 µg/mL, 18 h | inhibition zone | 8 mm
